INS-1E GSIS act – GLuc luminescence reporter in INS-1E cells, primary screen for activators of glucose-dependent secretion of insulin | activation, % at 16.6 µM | INS-1E GLuc reporter insulin secretion, 2-3 h | AID 743287 | actives 0.61% (n = 370,000);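 active = lowest replicate activation of at least 40%, so every replicate reaches that level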;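 also: 0% = median of neutral control wells and 100% = median of IBMX positive control wells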
FXN GAA850 act – increases GAA850 frataxin promoter reporter activity. HEK293 lucGAA850 FXN promoter luciferase reporter, 24 h; percent of 10 µM SAHA response. activation, % at 6 µM. actives 0.56% (n = 360,000). AID 540364;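 active = activation above the average of all compounds screened plus 3 SD, cutoff fixed separately per campaign, cut at about 7.5% in these data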;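 also: 0% = DMSO wells and 100% = 10 µM SAHA wells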
CaV13 ICDI inh – Disruptors of the CACNA1D IQ motif to Ca2+-dependent inactivation inhibitor domain association, primary screening, Förster resonance energy transfer in intact living …; actives 0.098% (n = 340,000); inhibition, % at 12.3 µM; AID 743397; HEK cells, CFP/YFP FRET ICDI-IQ, plate reader, 10 min; percent FRET-ratio fall versus neutral wells;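 active = mean replicate inhibition of at least 30% and at least 1% of replicates passing that level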;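 also: 0% = median of the neutral control wells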
XiGFP reactiv – activators of X-chromosome reactivation in mouse fibroblasts; actives 0.055% (n = 360,000); AID 743238; XiGFP mouse fibroblasts, % GFP-positive cells imaging, 3 d; cells co-treated with 5-aza-dC sensitizer; scaled so ellipticine positive control = 100%; activation, % at 7.58 µM;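 active = mean normalized replicate activation at least 10% and every replicate at or above 10%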;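 also: 0% = median of on-plate neutral control wells and 100% = ellipticine 6 µM median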
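assay system = SV40-immortalized XiGFP fibroblast cells, line 68-5-11 | buffer or medium = DMEM plus 5-aza-dC sensitizer | doses = single-point pinned compound dosing | times = 3-day compound exposure, then 15 min fixation at room temperature | benchmarks = positive control ellipticine, 6 µM final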
* = called active by the depositor. Shown are actives, neighbours in structure and some others; about 1% of the full set was active somewhere.

What do the screens show for `C[C@H]1CN([C@@H](C)CO)C(=O)c2cc(NS(=O)(=O)c3ccccc3)ccc2O[C@H]1CN(C)S(C)(=O)=O`?
INS-1E GSIS act: -3; XiGFP reactiv: 0

What do the screens show for `C[C@@H]1CCCCO[C@H](CN(C)S(=O)(=O)c2ccc(F)cc2)[C@@H](C)CN([C@@H](C)CO)C(=O)c2cc(NC(=O)Nc3ccc(C(F)(F)F)cc3)ccc2O1`?
INS-1E GSIS act: 4; XiGFP reactiv: 0

What do the screens show for `Cc1ccccc1Cn1ccc(NC(=O)c2cc3nc(-c4ccco4)cc(C(F)(F)F)n3n2)n1`?
INS-1E GSIS act: 66*; FXN GAA850 act: -1; CaV13 ICDI inh: -5

Results for CNC(=O)C[C@@H]1CC[C@@H]2[C@@H](COc3ccc(NC(=O)c4ccc(C(F)(F)F)cc4)cc3C(=O)N2C)O1 ?
INS-1E GSIS act: 6; XiGFP reactiv: 0

What do the screens show for `N#CCSc1nc2ccccc2c(=O)n1C1CCCCC1`?
INS-1E GSIS act: 53*; FXN GAA850 act: 7; CaV13 ICDI inh: -21; XiGFP reactiv: 0

How did Cc1cccc(NC(=O)c2cc([N+](=O)[O-])ccc2NCC2CCCO2)n1 (configuration not stated) do in these assays?
INS-1E GSIS act: 8; FXN GAA850 act: 0; CaV13 ICDI inh: -4; XiGFP reactiv: 1

How did COc1ccc(/C=N/Nc2nc3ccccc3s2)cc1O do in these assays?
INS-1E GSIS act: -7; FXN GAA850 act: 6; CaV13 ICDI inh: -7; XiGFP reactiv: 0

How did C[C@@H]1CN([C@@H](C)CO)S(=O)(=O)c2ccc(C#C[C@@H](C)O)cc2O[C@H]1CN(C)Cc1ccccn1 do in these assays?
INS-1E GSIS act: 17; XiGFP reactiv: -1

How did CCSc1nnc(NC(=O)c2csc(C)c2)s1 do in these assays?
INS-1E GSIS act: 99*; FXN GAA850 act: 1; CaV13 ICDI inh: -5

What do the screens show for `CCCCNc1cc(Cl)nc(N)n1`?
INS-1E GSIS act: 58*; FXN GAA850 act: 3; CaV13 ICDI inh: -4; XiGFP reactiv: 0

Results for COCC(=O)N(C)C[C@H]1Oc2ncc(C3=CCCC3)cc2C(=O)N([C@H](C)CO)C[C@H]1C ?
INS-1E GSIS act: 12; XiGFP reactiv: 0

What do the screens show for `CCC(CC)NC(=O)CN1CCN(S(=O)(=O)c2cccs2)CC1`?
INS-1E GSIS act: 47*; FXN GAA850 act: 0; CaV13 ICDI inh: -6; XiGFP reactiv: 1

Results for CCCC(C)(C)C(=O)N1CCC1(C)C(=O)NS(=O)(=O)c1ccc(Cl)cc1 (configuration not stated) ?
INS-1E GSIS act: 42*; FXN GAA850 act: 1; CaV13 ICDI inh: -6; XiGFP reactiv: 0

What do the screens show for `COc1cc(CN2CCC(n3nccc3NC(=O)C3CCOC3)CC2)ccc1F` (configuration not stated)?
INS-1E GSIS act: 45*; FXN GAA850 act: 2; CaV13 ICDI inh: -9; XiGFP reactiv: 0

How did CN(C)c1ccc(N=Nc2ccccc2C(=O)OCC(=O)N2CCCC2)cc1 do in these assays?
INS-1E GSIS act: -35; FXN GAA850 act: 4; CaV13 ICDI inh: -5; XiGFP reactiv: 0

Results for C[C@@H]1CCCCO[C@H](CN(C)C(=O)Nc2ccc3c(c2)OCO3)[C@@H](C)CN([C@H](C)CO)C(=O)c2cc(NC(=O)C3CCCCC3)ccc2O1 ?
INS-1E GSIS act: -5; XiGFP reactiv: 0

How did C[C@@H]1CN([C@@H](C)CO)C(=O)c2cc(NC(=O)c3ccccc3)ccc2O[C@@H](C)CCCCO[C@H]1CN(C)C(=O)c1ccncc1 do in these assays?
INS-1E GSIS act: 6; XiGFP reactiv: 0

How did CO[C@@H]1CN(C)C(=O)c2ccc(NC(=O)C3CCOCC3)cc2OC[C@@H](C)N(C(=O)C2CCOCC2)C[C@H]1C do in these assays?
INS-1E GSIS act: 8; XiGFP reactiv: 0

What do the screens show for `COc1ccc(C(=O)N=c2sc3c(C)ccc(OC)c3n2C)cc1OC`?
INS-1E GSIS act: -7; FXN GAA850 act: 6; CaV13 ICDI inh: -2; XiGFP reactiv: 0

What do the screens show for `C[C@@H]1CCCCO[C@@H](CN(C)C(=O)C2CCCCC2)[C@@H](C)CN([C@@H](C)CO)C(=O)c2cc(NC(=O)c3ccccc3)ccc2O1`?
INS-1E GSIS act: -17; XiGFP reactiv: -1

What do the screens show for `O=C(O)c1ccc(N/N=C/c2cccc3cccnc23)cc1`?
INS-1E GSIS act: 19; FXN GAA850 act: 7; CaV13 ICDI inh: -11; XiGFP reactiv: 0

What do the screens show for `Cc1ccc(-c2nc3ccsc3c(=O)[nH]2)cc1`?
INS-1E GSIS act: 6; FXN GAA850 act: 6; CaV13 ICDI inh: 60*; XiGFP reactiv: 0
